Reference: ChEMBL document CHEMBL1811834, “Synthesis and antimalarial activity of new heterocyclic hybrids based on chloroquine and thiazolidinone scaffolds” (Bioorg Med Chem, 2011)

Assays:
[1] = Inhibition of beta-hematine formation after 18 to 24 hrs by ferriprotoporphyrin 9 biomineralization inhibition test; assay type: functional
Summary of the method: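 Haemin chloride (0.5 mg/mL, freshly dissolved in DMSO) was mixed with 10 mg/mL compound solution or solvent in 0.5 M sodium acetate pH 4.4 and incubated 18–24 h at 37 °C. IC₅₀ is the mean of two experiments in triplicate.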

HepG2 [2] = assay: Cytotoxicity against human HepG2 cells at 23 uM after 24 hrs by MTT assay; assay type: cell-based; settings: hepg2, 24 h
Plasmodium falciparum [3] = assay: Antimalarial activity against erythrocytic stage multidrug-resistant Plasmodium falciparum Dd2 after 48 hrs by fluorescence spectrophotometer; assay type: functional, organism-based; settings: Dd2, 48 h
Plasmodium falciparum [4] = assay: Antimalarial activity against erythrocytic stage chloroquine-sensitive Plasmodium falciparum 3D7 after 48 hrs by fluorescence spectrophotometer; assay type: functional, organism-based; settings: 3D7, 48 h
J774 [5] = assay: Cytotoxicity against mouse macrophage J774 cells at 23 uM after 24 hrs by MTT assay; assay type: cell-based; settings: j774, 24 h
Plasmodium berghei = assay: Antimalarial activity against Plasmodium berghei str. ANKA infected in NMRI mouse at 10 mg/kg/day, ip for three days measured on day 4 by Giemsa staining; assay type: functional; settings: route intraperitoneal
Summary of the method: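 NMRI male mice (20 ± 2 g, groups of five) inoculated on day 0 with 2 × 10⁷ RBCs infected with P. berghei ANKA erythrocytic stages. Two hours later, i.p. dosing at 10 mg/kg/day in DMSO, continued days 1–3.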

J774 [6] = assay: Cytotoxicity against mouse macrophage J774 cells at 37 uM after 24 hrs by MTT assay; assay type: cell-based; settings: j774, 24 h
Summary of the method: (§1)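 5 × 10⁴ cells/well were exposed to compound for 24 h. Medium was then removed and MTT (0.4 mg/mL in PBS) added for 1 h. Crystals were dissolved in DMSO and read at 595 nm. % toxicity = (OD control − OD compound)/OD control × 100.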

HepG2 [7] = assay: Cytotoxicity against human HepG2 cells at 37 uM after 24 hrs by MTT assay; assay type: cell-based; settings: hepg2, 24 h; summary of the method: as §1
J774 [8] = assay: Cytotoxicity against mouse macrophage J774 cells at 19 uM after 24 hrs by MTT assay; assay type: cell-based; settings: j774, 24 h; summary of the method: as §1
HepG2 [9] = assay: Cytotoxicity against human HepG2 cells at 19 uM after 24 hrs by MTT assay; assay type: cell-based; settings: hepg2, 24 h; summary of the method: as §1

Question: For `O=C1CSC(c2ccc3c(c2)OCO3)N1CCNc1ccnc2cc(Cl)ccc12` (stereo not given), which IC50 [1] is on record?
Answer: 58.4 µM

Question: And the Activity (HepG2 [2])?
Answer: 25.53%

Question: What about the IC50 (Plasmodium falciparum [3]) of the same compound?
Answer: 0.75 µM

Question: And the IC50 (Plasmodium falciparum [4])?
Answer: 0.51 µM

Question: And the Activity (J774 [5])?
Answer: 47.93%

Question: With `Clc1ccc2c(NCc3ccccc3)ccnc2c1` as the compound, how does the IC50 [1] read?
Answer: 46.5 µM

Question: What about the IC50 (Plasmodium falciparum [3]) of the same compound?
Answer: 0.33 µM

Question: What about the inhibition in vivo at 10 mg/kg/day (Plasmodium berghei) of the same compound?
Answer: 25%

Question: And the IC50 (Plasmodium falciparum [4])?
Answer: 0.3 µM

Question: What about the Activity (J774 [6]) of the same compound?
Answer: 0%

Question: And the Activity (HepG2 [7])?
Answer: 46.58%

Question: For `CCN(CC)CCCC(C)Nc1ccnc2cc(Cl)ccc12` (stereo not given) [CHLOROQUINE], which Activity (J774 [8]) is on record?
Answer: 0%

Question: What about the IC50 [1] of the same compound?
Answer: 22.3 µM

Question: And the Activity (HepG2 [9])?
Answer: 0%

Question: And the inhibition in vivo at 10 mg/kg/day (Plasmodium berghei)?
Answer: 100%
